WT yeast gro inh = growth inhibition of WT yeast, mitochondrial fusion screen. mitochondrial fusion phenotypic screen, WT strain. inhibition, % at 10 µM. hit rate 2.1% among 190,000; in the data active = inhibition above about 58%; tested in S. cerevisiae
G6PDH counter = counter-screen for G6PDH assay hits: L. mesenteroides G6PDH inhibition; Purified L. mesenteroides G6PDH, diaphorase/resazurin coupled fluorescence, 45 min; inhibition, % at 5 µM; hit rate 0.12% among 200,000; AID 1020
Diaphorase inh = diaphorase inhibition or chemical oxidation counter-screen; diaphorase resazurin-to-resorufin fluorescence, NADH, 16 min; bacterial (C. kluyveri) enzyme, not human; inhibition, % at 20 µM; hit rate 0.69% among 190,000;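 active = primary screen inhibition at 20 µM above a set limit, cut at about 50% in these data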;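 also: plate controls were DMSO with full reaction for no effect and wells lacking NADH for full effect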
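System: Bacterial diaphorase enzyme (C. kluyveri) | Incubation: 16-min room-temperature incubation before reading | Benchmarks: No-NADH positive control and DMSO neutral control | Measured by: Resorufin fluorescence 544/590 nm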
Diaphorase act = counter-screen for diaphorase-based assays: diaphorase activators and chemical reducers | Diaphorase/resazurin coupled assay, resorufin fluorescence, 16 min; active compounds read high; 1 = vehicle wells, 0 = NADH-free wells | hit rate 0.005% among 190,000 | activation factor at 20 µM;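 active = diaphorase activity raised at least twofold by the compound at 20 µM; inactive = activation factor below 2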
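System – purified diaphorase enzyme from Clostridium kluyveri · Input – enzyme 0.07 U/mL final · Also added – final NADH 0.114 mM, resazurin 0.1 mM · Measured by – fluorescence of resorufin, 544 nm excitation, 590 nm emission · Timing – 16 min enzyme reaction, ambient temperature · Measure – resorufin increase flagging diaphorase activators or reducers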
L major viab = Leishmania major promastigote growth inhibition | Leishmania major promastigotes, resazurin fluorescence viability | inhibition, % at 10 µM | hit rate 9% among 200,000;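 also: promastigotes grown with compound for 44 hours at 28 °C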
L major 1uM = blocks Leishmania major promastigote growth at 1 uM, repeat screen | shares compounds with L major viab | L. major promastigote growth, resazurin fluorescence, 48 h | inhibition, % at 1 µM | hit rate 13% among 1,100 | AID 1258;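 active = inhibition above about 50% in both repeat tests, limit read from the data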
* hit, by the source's call; · = no result given. Most compounds without a hit are left out; they make up all but 11% or so of the library. Rule as the data show it, unless noted: active = inhibition above about 50%; inactive = the rest.

SMILES | WT yeast gro inh | G6PDH counter | Diaphorase inh | Diaphorase act | L major viab | L major 1uM
Cc1cc(C)nc(SCc2nnc(SCC(N)=O)o2)n1 | 0 | 10 | 16 | 0.8 | -6 | ·
COc1cc(-c2c(C#N)c(N)nc(SCc3ccncc3)c2C#N)cc(OC)c1OC | 5 | 0 | 28 | 0.7 | 98* | 61*
COc1ccccc1N1CCN(C(C)C(=O)N2CC(C)OC(C)C2)CC1 (centres undefined) | -26 | 0 | 21 | 0.8 | -9 | ·
O=C(O)C1OC2OC3(CCCCC3)OC2C2OC3(CCCCC3)OC12 (centres undefined) | -5 | -1 | 16 | 0.8 | -4 | ·
CCOC(=O)c1nnn(-c2nc(N(C)C)nc(N(C)C)n2)c1C | -4 | -2 | 5 | 1 | 0 | ·
COc1cc(CNCc2cccs2)ccc1OCc1ccccc1 | 15 | 3 | 2 | 1 | 99* | 92*
CNCCCC1c2ccccc2C=Cc2ccccc21 | 20 | 10 | 7 | 0.9 | 56* | -9
O=C(Nc1ccc(F)cc1F)N1CCCCC1c1cccnc1 (centres undefined) | -7 | -4 | 20 | 0.8 | 73* | 10
O=C1C(Cl)=C(N2CCCCCC2)C(=O)N1c1ccccc1 | 23 | 4 | -3 | 1 | 2 | ·
O=C(c1ccc(Cn2c(=S)[nH]c3ccc(N4CCOCC4)cc3c2=O)cc1)N1CCC(N2CCCCC2)CC1 | -3 | 1 | -11 | 1.1 | -5 | ·
CCCOc1ncnc2c1[nH]c1ccccc12 | -4 | 1 | 12 | 0.9 | 47 | ·
O=C(CN1CCNCC1)Nc1ccc(Oc2ccccc2)cc1 | 7 | 1 | 22 | 0.8 | -3 | ·
Cc1noc(C(=O)N2CC3(C)CC2CC(C)(C)C3)c1Cl (centres undefined) | 21 | 0 | 20 | 0.8 | 1 | ·
CCOc1ccc(C(=O)NCC(=O)OCC(=O)Nc2ccc(C)c(S(=O)(=O)N(C)C)c2)cc1 | -10 | 0 | 27 | 0.7 | -2 | ·
COc1ccc(NC(=O)NCCCN2CCc3ccccc3C2)cc1 | 12 | -7 | 13 | 0.9 | -1 | ·
COc1ccc(-[n+]2c(C)cc(/C=C3\Sc4ccccc4N3C)cc2C)cc1 | 78 | -1 | -19 | 1.2 | 101* | 101*
COc1ccc(CC(=O)OC(C)CN2CCCC2)cc1 (centres undefined) | -11 | -1 | 5 | 0.9 | 100* | -11
CCOc1cc(/C=N/NC(=O)COc2ccc(C)cc2)ccc1OC(=O)c1cccs1 | 7 | 4 | 22 | 0.8 | 1 | ·
CC1CCN(C2=C(NS(=O)(=O)c3ccc(Cl)cc3)C(=O)c3ccccc3C2=O)CC1 | 54 | 30 | 22 | 0.8 | 38 | ·
O=C1NC(=O)C2(COC(c3ccncc3)OC2)S1 (centres undefined) | -11 | 9 | 2 | 1 | 43 | ·
CC(=O)O[C@@H]1C[C@H]2C(C)(C)C(=O)C=C[C@]2(C)[C@H]2CC[C@@]3(C)[C@H](c4ccoc4)OC(=O)[C@H]4O[C@]43[C@@]21C | 5 | 18 | 11 | 0.9 | 100* | 94*
Cc1ccc([N+](=O)[O-])cc1N=Nc1c(-c2ccc([N+](=O)[O-])cc2)[nH]n(C(N)=S)c1=O | 25 | 7 | 33 | 0.7 | 88* | -5
O=c1c2ccccc2nc2c3ccccc3c(NCCN3CCOCC3)nn12 | -4 | -17 | -20 | 1.2 | 100* | 6
COC(=O)Cc1c[nH]c2cccc(OCC(O)CN(Cc3ccccc3)C(C)C)c12 (centres undefined) | -3 | 2 | -1 | 1 | 98* | -14
Cc1ccc2nc(Cl)c3nnnn3c2c1 | 68 | 7 | 2 | 1 | 100* | 93*
SMILES | WT yeast gro inh | G6PDH counter | Diaphorase inh | Diaphorase act | L major viab | L major 1uM
Cc1ccc(NC(=O)N2CCCN(Cc3ccc(F)cc3)C2)cc1C | -8 | 7 | 15 | 0.9 | 94* | 53*
CCOC(=O)c1cnc(SCC(=O)Nc2ccc(NC(=O)CC)c(OC)c2)nc1N | 4 | -40 | 8 | 0.9 | 5 | ·
CC(C)(C)C(=O)/C=c1\[nH]c(=O)/c(=C\c2ccc(F)cc2)s1 | -3 | 10 | 19 | 0.8 | 73* | -4
O=C(Nc1cccc2ccccc12)NC1CCCc2ccccc21 (centres undefined) | 16 | 16 | 11 | 0.9 | -1 | ·
ClCc1nnc(-c2ccccc2)o1 | -1 | 10 | 3 | 1 | 101* | 5
O=Nc1c2cc(-c3ccccc3)[nH]nc-2c2ccccc12 | 58 | 8 | -8 | 1.1 | 65* | 54*
CC(C)CCN(C)c1ccc(/C=N/n2cnnc2)cc1 | 31 | 3 | 8 | 0.9 | 82* | -1
CC(NC(=O)CSC(=S)N(C)C)C12CC3CC(CC(C3)C1)C2 (centres undefined) | 27 | 5 | 15 | 0.9 | 6 | ·
COc1cccc(/C=N/NC(=O)c2cc3c(OC)cccc3[nH]2)c1OC | 7 | -16 | 15 | 0.9 | 1 | ·
O=C1CSC(c2cn(-c3ccccc3)nc2-c2cc3ccccc3oc2=O)N1Cc1ccccc1 (centres undefined) | 2 | -2 | 27 | 0.7 | 61* | 1
Cn1c(SCCN2CCCCC2)nnc1-c1ccccc1Br | 9 | 18 | 16 | 0.8 | 73* | -2
COc1ccccc1N1Cc2ccccc2C1 | 6 | 8 | 17 | 0.8 | 91* | -10
COc1ccc(-c2cc(C(=O)O)c3c(C)nn(-c4ccccn4)c3n2)cc1 | 8 | 8 | 6 | 0.9 | -6 | ·
CC(C)C[C@H](NC(=O)OC(C)(C)C)C(=O)N/N=C/C1=Cc2ccccc2OC1C (some centres undefined) | 34 | 3 | 31 | 0.7 | 98* | -4
Cc1ccc(-c2cc3cccc[n+]3cc2-c2ccc(C)cc2)cc1 | 57 | -3 | -4 | 1 | 100* | 91*
CCN(CC)CCNC(=O)Cc1c(C(=O)O)n(CC)c2ccccc12 | -13 | 3 | 10 | 0.9 | -8 | ·
COc1ccc(CCN(C(=O)c2ccc(F)cc2)C2=CC3CCC(C2)N3C)cc1OC (centres undefined) | · | 0 | 4 | 1 | · | ·
CCc1nc(C)cn1S(=O)(=O)c1cc(C)c(OC)cc1C | 8 | 1 | 10 | 0.9 | 33 | ·
Nc1cccc(NC(=O)c2cccs2)c1 | 56 | -3 | 9 | 0.9 | 2 | ·
CCN(CC)CCN(C)C1CCC(c2ccccc2)CC1 (centres undefined) | 2 | 13 | 11 | 0.9 | 94* | 76*
CN(C)C(=O)c1cn(-c2ccccc2)nc1-c1cc2ccccc2oc1=O | -13 | -1 | -8 | 1.1 | -2 | ·
COc1cc(S(=O)(=O)NCC2OCCc3ccccc32)ccc1-n1cnnn1 (centres undefined) | -4 | 3 | 13 | 0.9 | -1 | ·
Cc1ccc2cc3c(N)[nH]nc3nc2c1 | 5 | 0 | 18 | 0.8 | 0 | ·
O=C(CN1CCCCC1)N1CCCc2c1c(=O)oc1ccc(OCc3ccccc3)cc21 | 8 | -1 | 10 | 0.9 | 67* | -2
